This is a sample that favours compounds with a hit; in the whole collection about 3.8% have one here.
KCNK9 inh: human KCNK9 channel inhibition. Q9NPC2. HEK293 KCNK9, FluxOR thallium flux fluorescence; active compounds read low. B-score at 10 µM. actives 1.2% (n = 310,000). AID 488922;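 active means ratio B-score over 3 SD below the library mean, with starting fluorescence within 5 SD of its mean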;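 further: negative B-score means less thallium flux so channel inhibition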
Target sequence (Q9NPC2 whole entry, looked up): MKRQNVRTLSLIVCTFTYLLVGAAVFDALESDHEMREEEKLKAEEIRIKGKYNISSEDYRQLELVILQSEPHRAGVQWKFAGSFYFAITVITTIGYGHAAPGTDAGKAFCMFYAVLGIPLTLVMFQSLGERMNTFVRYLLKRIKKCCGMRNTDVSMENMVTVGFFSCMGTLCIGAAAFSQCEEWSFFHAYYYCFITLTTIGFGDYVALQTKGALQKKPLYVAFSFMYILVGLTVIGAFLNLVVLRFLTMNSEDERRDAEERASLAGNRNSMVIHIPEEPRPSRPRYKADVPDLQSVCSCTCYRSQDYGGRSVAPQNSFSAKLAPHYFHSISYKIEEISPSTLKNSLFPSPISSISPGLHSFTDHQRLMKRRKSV
hERG rescue: hERG (human) protection from proarrhythmic block; actives 0.51% (n = 310,000); activation (rescue from dofetilide block), less the hit threshold, % at 10 µM; Q12809; CHO-hERG, FluxOR thallium flux, dofetilide IC70 present;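 active means activation above the mean of controls blocked by dofetilide plus 5 SD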;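 further: thallium influx through hERG after potassium depolarization seen as dye fluorescence rise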
KCNQ1 inh: human KCNQ1 channel inhibition | P51787 | CHO-K1 KCNQ1, FluxOR thallium flux fluorescence; active compounds read high | B-score at 10 µM | actives 1.3% (n = 310,000) | AID 2642;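 active means compounds whose thallium flux B-score, printed positive for inhibition, exceeds three library SD while starting fluorescence stays within three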;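 further: channel opened by potassium depolarization with thallium stimulus after 20 min compound exposure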
KCNQ1 pot: potentiators or activators of human KCNQ1 potassium channel. CHO-K1 KCNQ1, thallium flux FluxOR fluorescence; active compounds read high. P51787. B-score at 10 µM. actives 0.35% (n = 310,000). AID 2648;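 active means fluorescence ratio B-score, a plate-corrected score, at least three library SD, with initial intensity B-score within 5 SD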
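Assay system: stable KCNQ1 CHO-K1 line; medium: assay buffer, equal DMSO in all wells; timing: 90 min dye loading and 20 min compound exposure, both at room temperature; technique: kinetic FluxOR thallium fluorescence, 10-s 1-Hz baseline, 110-s post-stimulus read; read-out basis: B score of baseline-normalized fluorescence ratio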
Kir21 inh: blocks the mouse Kir2.1 inward-rectifier potassium channel | B-score at 10 µM | actives 0.85% (n = 310,000) | P35561 | HEK293-Kir2.1, FluxOR thallium flux fluorescence; active compounds read low;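 active means fluorescence ratio B-score at or below minus 3 SD of library scores, with starting-brightness B-score within 2 SD, cut at about -4.2 in these data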;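 further: channel flux triggered by added potassium and thallium sulfate stimulus; B-score of peak minus minimum fluorescence over baseline after thallium stimulus; more negative B-score means stronger Kir2.1 block with less thallium influx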
KCNK3 inh: human KCNK3 channel inhibition, primary screen; CHO-KCNK3 thallium flux, FluxOR fluorescence; active compounds read low; B-score at 10 µM; actives 0.84% (n = 340,000); AID 602410;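 active means B-score under library mean minus 4 SD, starting fluorescence ratio at most library mean plus 5 SD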;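 further: more negative B-score means stronger inhibition of thallium flux through KCNK3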
* = called active by the depositor; i = inactive; . = no result shown.

SMILES | KCNK9 inh | hERG rescue | KCNQ1 inh | KCNQ1 pot | Kir21 inh | KCNK3 inh
CCOC(=O)/C(=C\Nc1ccccc1C(F)(F)F)Sc1ncc(C(F)(F)F)cc1Cl | i | -18 | 7* | i | 0.08 | i
Cc1ccc(NC(=O)c2sccc2-n2cccc2)c(C)c1 | -8.1* | -17 | i | i | -0.16 | i
O=C1CSC(c2ccccc2[N+](=O)[O-])N1c1ccccc1 (stereo not drawn) | i | -8 | i | i | -4.5* | i
C=CCn1c(SCc2csc(-c3ccc(C)cc3)n2)nnc1-c1ccccc1OC | i | -20 | 6* | i | -7.7* | i
CC(C)CCNC(=O)c1ccc(-n2cnc3cccnc32)cc1 | i | -10 | i | i | -1.6 | i
FC(F)(F)Oc1ccc(NC(=S)Nc2ccc(OC(F)(F)F)cc2)cc1 | i | -18 | 10* | i | 1.4 | i
Cc1ccc(-c2csc(=S)[nH]2)cc1 | i | 97* | i | 94* | -0.6 | i
CC(=O)N1N=C(c2cccc(Cl)c2)OC1c1ccc(C(C)C)cc1 (stereo not drawn) | i | -9 | 6* | i | 0.57 | i
COc1cccc(CNCCc2c[nH]c3ccccc23)c1OCc1ccc(F)cc1 | i | -16 | i | i | -12* | i
O=C(CSc1ccc(-c2ccccc2)nn1)c1ccccc1 | i | -6 | i | i | -0.14 | i
CC(C)C(=O)Nc1ccc2c(c1)Cc1cc(NC(=O)C(C)C)ccc1-2 | i | 6.0* | i | i | -0.43 | i
COc1cccc(N2CCN(c3ncnc4c3[nH]c3ccc(F)cc34)CC2C)c1 (stereo not drawn) | i | -38 | 13* | i | -0.76 | -13*
O=[N+]([O-])c1cc(/C=N/O)ccc1Oc1ccccc1Cl | i | -15 | i | i | -3.8 | i
COc1ccc(C(=O)Nc2cccc(OC(=O)c3ccc(C)c(C)c3)c2)cc1 | i | -17 | 6* | i | 1.2 | i
CC1(C)CC(=O)C(C=Nc2ccc(NC3=C(C#N)C(=O)CC(C)(C)C3)cc2)=C(O)C1 | i | -6 | i | i | -0.96 | i
Cc1nn(Cc2c(F)c(F)c(F)c(F)c2F)c(C)c1NC(=O)c1nn(C)c(C)c1Br | i | -8 | i | i | -2.1 | i
COc1ccc(C(=O)NC(=S)Nc2ccc(CN3CCOCC3)cc2)cc1OC | i | -5 | i | i | -0.87 | i
CCn1c(=O)c(C(=O)NNS(=O)(=O)c2ccc(Cl)cc2)c(O)c2ccccc21 | i | -14 | 6* | i | -1.5 | i
COc1ccc(CNCc2ccncc2)c(OC)c1 | i | -1 | i | i | 0.39 | i
N#C/C(=C\c1ccccc1[N+](=O)[O-])C(=O)NC1CCCCC1 | i | -13 | i | i | 0.03 | i
COc1cccc(CN(C)CC2CCCN(CCc3ccccc3C)C2)c1 (stereo not drawn) | i | -8 | i | i | -6.5* | i
Oc1cccc(/C=N/N(Cc2ccccc2)c2ccccc2)c1 | -7.2* | -15 | 6* | i | -0.42 | i
Cc1ccc(NC(=S)N(Cc2ccccc2)C(C)C)cc1 | i | -4 | i | i | 1.1 | i
CCCc1cc(=O)n2[nH]c(-c3ccc(OC)cc3)nc2n1 | -7.8* | -6 | i | i | -1.3 | i
CC(CN(C)Cc1ccccc1)OC(=O)c1cccs1 (stereo not drawn) | i | 47* | i | i | -1.5 | i
SMILES | KCNK9 inh | hERG rescue | KCNQ1 inh | KCNQ1 pot | Kir21 inh | KCNK3 inh
O=C(Nc1ccccc1C(=O)O)c1cncc(Br)c1 | i | 6.6* | i | i | -0.29 | i
N#CC1=C(SCC(=O)c2cc3ccccc3oc2=O)NC(=O)C(C#N)C12CCCC2 (stereo not drawn) | i | -11 | 7* | i | -0.09 | i
NCC(O)(c1ccc(Cl)cc1)c1ccc(Cl)cc1 | i | -17 | i | i | -3.1 | i
CCOC(=O)c1ccc(CC(=O)c2ccc(O)cc2O)o1 | i | -7 | i | i | -0.26 | i
CCCCNc1c(-c2ccc(SC3CCCCC3)cc2)nc2ccccn12 | i | -23 | i | i | 0.12 | i
CCN(c1ccccc1)S(=O)(=O)c1ccc(OC)c(NC(=O)c2cc(F)c(F)c(F)c2F)c1 | . | . | . | . | . | i
COc1ccc(CCC(=O)Nc2cc(S(=O)(=O)N3CCCCC3)ccc2N(C)C)cc1 | . | . | . | . | . | i
COc1ccc(/C=C(\C#N)C(=O)OCC(=O)Nc2ccc(C(C)(C)C)cc2)cc1 | i | -14 | 7* | i | 0.41 | i
CCCCCCCCCc1nc2sc3c(c2c(=O)n1NC(=O)c1ccccc1[N+](=O)[O-])CC(C)(C)OC3 | i | -9 | 8* | i | -0.07 | i
COc1cc(CNCc2cccs2)ccc1OCc1cccs1 | i | -3 | i | i | -5* | i
NC(=O)N/N=C/c1ccc(-c2cccc(C(F)(F)F)c2)o1 | i | -18 | i | i | 0.01 | i
CC1(c2ccc([N+](=O)[O-])cc2)CC(C)(C)N(C(=O)c2ccccc2)c2ccccc21 (stereo not drawn) | i | -17 | 6* | i | 0.24 | .
O=C(Nc1cc(-c2ccccc2)sc1C(=O)O)c1cccc(F)c1 | i | -11 | 6* | i | 0.67 | i
O=C(CS(=O)(=O)c1ccccc1)Nc1ccc(Cl)cn1 | i | -5 | i | i | -0.85 | i
O=c1c2c3c(sc2nc(NCCO)n1Cc1ccco1)CCCCC3 | i | -2 | i | i | -0.14 | i
c1cncc(-c2nnc(-c3ccco3)o2)c1 | i | 6.3* | i | i | 0.33 | i
Cc1ccc(NS(=O)(=O)c2ccc3c(c2)C(=O)c2ccccc2C3=O)c(C)c1 | . | . | . | . | . | i
CN1CCN(NC(=O)c2cc(-c3ccc(Cl)s3)nc3ccccc23)CC1 | i | -12 | i | i | -4.5* | i
N#Cc1nc(-c2ccco2)oc1N1CCCC1 | i | -4 | i | i | -0.31 | i
O=[N+]([O-])/C=C/c1c(OCc2ccccc2)ccc2ccccc12 | -11* | 2 | i | i | -7.9* | i
N#Cc1c(Nc2ccccc2)sc(C(=O)c2ccc(F)cc2)c1N | i | -5 | i | i | -1.9 | i
COc1ccc(C=C2C=C(C(C)(C)C)C(=O)C(C(C)(C)C)=C2)cc1OC | i | -4 | 6* | i | -1.3 | i
CCOc1ncccc1C(=O)OCC(=O)Nc1ccc(C(C)C)cc1 | i | -13 | i | i | -1.5 | i
